Tests used:
[1] = tested on: SW480; test: Antiproliferative activity against p53 mutant expressing human SW480 cells assessed as inhibition of cell proliferation by MTT assay; type: functional, cell-based
[2] = Antiproliferative activity against wild-type p53 expressing human HCT116 cells assessed as inhibition of cell proliferation by MTT assay; type: functional, cell-based; details: HCT-116
[3] = tested on: RKO; test: Antiproliferative activity against wild-type p53 expressing human RKO cells assessed as inhibition of cell proliferation by MTT assay; type: functional, cell-based
[4] = tested on: MDA-MB-435; test: Antiproliferative activity against p53 mutant expressing human MDA-MB-435 cells assessed as inhibition of cell proliferation by MTT assay; type: functional, cell-based
[5] = target: T1, Tumour suppressor p53/oncoprotein Mdm2 (Homo sapiens, UniProt Q00987); test: Inhibition of p53-MDM2 (unknown origin) interaction using 0.02% BSA buffer after 1 hr by HTRF assay; type: protein assay
T1 sequence (P04637 whole entry): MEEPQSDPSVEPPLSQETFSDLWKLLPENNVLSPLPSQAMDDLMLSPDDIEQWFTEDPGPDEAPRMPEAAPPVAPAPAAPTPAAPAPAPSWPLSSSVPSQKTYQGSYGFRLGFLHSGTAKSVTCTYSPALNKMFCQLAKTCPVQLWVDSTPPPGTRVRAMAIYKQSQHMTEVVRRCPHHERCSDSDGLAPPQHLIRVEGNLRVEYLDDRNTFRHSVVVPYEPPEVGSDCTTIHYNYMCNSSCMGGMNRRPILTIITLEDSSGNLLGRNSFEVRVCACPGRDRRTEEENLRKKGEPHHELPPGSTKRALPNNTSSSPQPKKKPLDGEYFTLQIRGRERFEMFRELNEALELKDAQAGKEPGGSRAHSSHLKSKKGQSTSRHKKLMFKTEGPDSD
T1 sequence (Q00987 whole entry): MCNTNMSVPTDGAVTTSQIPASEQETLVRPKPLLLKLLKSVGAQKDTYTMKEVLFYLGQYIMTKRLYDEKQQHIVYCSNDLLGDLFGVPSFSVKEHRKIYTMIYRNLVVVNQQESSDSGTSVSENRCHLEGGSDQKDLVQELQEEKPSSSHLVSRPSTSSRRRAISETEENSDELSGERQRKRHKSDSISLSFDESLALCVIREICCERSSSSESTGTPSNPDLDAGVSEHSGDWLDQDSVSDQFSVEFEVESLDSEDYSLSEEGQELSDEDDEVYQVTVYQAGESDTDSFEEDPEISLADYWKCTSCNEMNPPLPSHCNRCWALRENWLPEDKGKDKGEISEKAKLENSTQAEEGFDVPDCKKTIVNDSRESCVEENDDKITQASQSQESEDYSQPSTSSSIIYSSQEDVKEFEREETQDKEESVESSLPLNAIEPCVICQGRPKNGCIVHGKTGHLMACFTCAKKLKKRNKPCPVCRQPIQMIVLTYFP

[6] = target: T1, Tumour suppressor p53/oncoprotein Mdm2; test: Inhibition of p53-MDM2 (unknown origin) interaction using 0.2% BSA buffer after 1 hr by HTRF assay; type: protein assay
[7] = Apparent terminal half life in C57 mouse at 5 mg/kg, iv; type: ADME, organism-based; design: dose 5 mg/kg, route intravenous; details: in vivo, read-out: betat1/2(app) (converted)
Outline: (§1)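 Male C57 mice received a single dose, given orally or intravenously in separate arms. Plasma pharmacokinetic parameters were derived from the resulting concentration–time data and reported as means.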

[8] = Total plasma clearance in C57 mouse at 5 mg/kg, iv; type: ADME, organism-based; design: dose 5 mg/kg, route intravenous; outline: as §1
[9] = Cmax in C57 mouse at 25 mg/kg, po; type: ADME, organism-based; design: dose 25 mg/kg, route oral; details: in vivo; outline: as §1
[10] = Oral bioavailability in C57 mouse at 25 mg/kg; type: ADME, organism-based; details: in vivo; outline: as §1
[11] = Oral bioavailability in C57 mouse at 50 mg/kg; type: ADME, organism-based; details: in vivo; outline: as §1
[12] = Cmax in C57 mouse at 50 mg/kg, po; type: ADME, organism-based; design: dose 50 mg/kg, route oral; details: in vivo; outline: as §1

SMILES | IC50 [1] [nM] | IC50 [4] [nM] | IC50 [5] [nM] | IC50 [6] [nM] | half-life [7] [h] | clearance [8] [mL/min/kg] | Cmax [9] [ng/mL] | bioavailability [10] [%] | bioavailability [11] [%] | Cmax [12] [ng/mL] | IC50 [2] [nM] | IC50 [3] [nM]
COc1cc(NC(=O)[C@@H]2N[C@@H](CC(C)(C)C)[C@@]3(C(=O)Nc4cc(Cl)ccc43)[C@H]2c2cccc(Cl)c2F)ccc1C(=O)O | 14400 | 11500 | – | – | – | – | – | – | – | – | 50 | 240
COc1cc(NC(=O)[C@H]2N[C@H](CC(C)(C)C)[C@]3(C(=O)Nc4cc(Cl)ccc43)[C@@H]2c2cccc(Cl)c2F)ccc1C(=O)O | – | – | 3090 | 3740 | – | – | – | – | – | – | – | –
COc1cc(C(=O)O)ccc1NC(=O)[C@@H]1N[C@@H](CC(C)(C)C)[C@@]2(C(=O)Nc3cc(Cl)ccc32)[C@H]1c1cccc(Cl)c1F | 9800 | 12100 | – | – | 11.1 | 34.6 | 800 | 21 | – | – | 10 | 20
CC(C)(C)C[C@@H]1N[C@@H](C(=O)Nc2ccc(C(N)=O)cc2)[C@H](c2cccc(Cl)c2F)[C@]12C(=O)Nc1cc(Cl)ccc12 | 14300 | 11600 | 5 | 5 | 10.4 | 3.5 | – | – | 63 | 8300 | 70 | 150
CC(C)(C)C[C@@H]1N[C@@H](C(=O)Nc2ccc(C(N)=O)cc2F)[C@H](c2cccc(Cl)c2F)[C@]12C(=O)Nc1cc(Cl)ccc12 | 7100 | 10000 | 7 | 7 | 15.3 | 3.4 | – | – | 75 | 13100 | 120 | 220
COc1cc(C(N)=O)ccc1NC(=O)[C@@H]1N[C@@H](CC(C)(C)C)[C@@]2(C(=O)Nc3cc(Cl)cc(F)c32)[C@H]1c1cccc(Cl)c1F | 10500 | 12000 | – | 6 | – | – | – | – | – | – | 120 | 80
CC(C)(C)C[C@@H]1N[C@@H](C(=O)Nc2ccc(C(N)=O)cc2)[C@H](c2cccc(Cl)c2F)[C@]12C(=O)Nc1cc(Cl)c(F)cc12 | 15200 | 10900 | – | – | 8.8 | 2.6 | – | – | 45 | 8700 | 180 | 430
CC(=O)N1CCCC([C@]2(Cc3cccc(Cl)c3)C(=O)Nc3cc(Cl)ccc32)C1 (stereo partly specified) | – | – | – | 3900 | – | – | – | – | – | – | – | –

Now from value to molecule, other results behind:

IC50 [1] [nM] | IC50 [4] [nM] | IC50 [5] [nM] | IC50 [6] [nM] | half-life [7] [h] | clearance [8] [mL/min/kg] | Cmax [9] [ng/mL] | bioavailability [10] [%] | bioavailability [11] [%] | Cmax [12] [ng/mL] | SMILES | IC50 [2] [nM] | IC50 [3] [nM]
3960 | 6920 | – | – | – | – | – | – | – | – | COc1cc(NC(=O)[C@@H]2N[C@@H](CC(C)(C)C)[C@@]3(C(=O)Nc4cc(Cl)ccc43)[C@H]2c2cccc(Cl)c2F)ccc1C(N)=O | 80 | 90
11300 | 10800 | – | 8 | – | – | – | – | – | – | CC(C)(C)C[C@@H]1N[C@@H](C(=O)Nc2ccc(OCCO)cc2)[C@H](c2cccc(Cl)c2F)[C@]12C(=O)Nc1cc(Cl)ccc12 | 180 | 280
4450 | 9500 | – | – | 6.6 | 6.7 | 4300 | 55 | – | – | COc1cc(OCCO)ccc1NC(=O)[C@@H]1N[C@@H](CC(C)(C)C)[C@@]2(C(=O)Nc3cc(Cl)ccc32)[C@H]1c1cccc(Cl)c1F | 8 | 16
7500 | 9400 | 15 | 18 | – | – | – | – | – | – | COc1cc(C(N)=O)ccc1NC(=O)[C@@H]1N[C@@H](CC(C)(C)C)[C@@]2(C(=O)Nc3c2ccc(Cl)c3F)[C@H]1c1cccc(Cl)c1F (racemic) | 670 | 1080

Reference: ChEMBL document CHEMBL3352737, “Discovery of potent and selective spiroindolinone MDM2 inhibitor, RO8994, for cancer therapy” (Bioorg Med Chem, 2014)
